# CRFBP-R2 block: blocks CRF-induced signaling of the CRF-BP/CRF-R2 complex; HEK293 CRF-R2/CRF-BP, CRF-induced calcium fluorescence; inhibition, % at 11.8 µM; 350,000 tested, 0.59% active; AID 588475;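 active means inhibition of the ligand-induced calcium signal above about 50% at the single tested concentration, limit read from the data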
# CRFR2-BP ag: agonists of human CRF-binding protein/CRF-R2 receptor complex; HEK293 CRF-R2/CRF-BP, calcium dye fluorescence (FLIPR); percent of saturating CRF peptide response; activation, % at 13.2 µM; 350,000 tested, 0.46% active;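 active means activation of at least 50%, plus an integration ratio under a set limit after plate pattern correction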;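 further: plate controls were neutral control wells without compound for no effect and CRF at EC100 for full effect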
# ANO1 block: blocks the mouse calcium-activated chloride channel TMEM16A | Q8BHY3 | HEK293 TMEM16A/YFP iodide influx fluorescence, ionomycin | normalized B-score (activity score, 25-100; higher = stronger inhibition) at 10 µM | 310,000 tested, 1.2% active | AID 588511;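 active means ratio plate-corrected score three or more library SD toward inhibition, starting fluorescence score within five deviations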;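 further: score derived from kinetic fluorescence span divided by baseline fluorescence per well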
# TMEM16A act: activates or potentiates the mouse TMEM16A chloride channel; Q8BHY3; HEK293 TMEM16A/YFP-H148Q/I152L, iodide quench fluorescence; stronger effect = lower value; B-score at 10 µM; 340,000 tested, 0.3% active;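 active means fluorescence-ratio B-score plate-corrected deviation score at least 3 library SD below zero, with starting fluorescence score within 5 deviations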;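 further: channel opened by trigger with iodide after compound preincubation; score built on the fluorescence ratio of max minus min over baseline; more negative score means more quench and so TMEM16A activation or potentiation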
# TAAR1 agonist: human TAAR1 agonism | Q96RJ0 | CHO RD-HGA16 TAAR1, Fluo-8 calcium fluorescence; vehicle wells 0%, saturating PEA agonist 100% | activation, % at 3 µM | 360,000 tested, 0.99% active;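 active means activation above the mean activation of all test compounds in the run plus 3 SD, cut at about 38% in these data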
# Target sequence (Q96RJ0 whole entry, looked up): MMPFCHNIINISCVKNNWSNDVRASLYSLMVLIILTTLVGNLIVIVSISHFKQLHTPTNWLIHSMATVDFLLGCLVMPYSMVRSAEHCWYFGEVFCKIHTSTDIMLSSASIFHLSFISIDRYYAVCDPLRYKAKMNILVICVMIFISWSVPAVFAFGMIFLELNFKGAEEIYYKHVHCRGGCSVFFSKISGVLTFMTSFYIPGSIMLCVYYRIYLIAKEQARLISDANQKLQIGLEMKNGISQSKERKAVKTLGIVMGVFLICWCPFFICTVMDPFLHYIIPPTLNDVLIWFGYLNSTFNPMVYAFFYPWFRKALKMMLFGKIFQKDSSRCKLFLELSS
#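 System: CHO-derived RD-HGA16 cells with stable Gα16 and human TAAR1. Times: 17-24 h plating, Fluo-8 75 min 37 °C, 30 min RT. Measured by: calcium-sensitive Fluo-8 signal, excitation 470-495, emission 515-575 nm. Read-out basis: % activation relative to PEA EC100 response. Control set: DMSO and PEA EC100. Repeats: no replicates (n 1).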
# TAAR1 antagonist: human TAAR1 antagonism. Q96RJ0. 360,000 tested, 1.5% active. CHO RD-HGA16 TAAR1, Fluo-8 calcium fluorescence, antagonist. inhibition, % at 3 µM;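 active means inhibition above a per-plate cutoff, the mean inhibition of test compounds on that plate plus 3 SD, cut at about 49% in these data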;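 further: 0% = DMSO plus EC80 beta-PEA response and 100% = DMSO alone without agonist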
#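 Test system: CHO RD-HGA16 cells bearing hTAAR1 | Reagent: β-PEA, EC80 | Compound dosing: 3 µM, single point | Schedule: Dye loading 75 min at 37 °C, then 30 min room temperature | Signal: Calcium fluorescence with Fluo-8 | Evaluation: Percent inhibition of PEA-evoked calcium signal, max/basal emission ratio | Control set: DMSO-only wells and EC80 β-PEA-stimulated wells | Repeats: Singlicate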
# TMEM16A reconf: TMEM16A (mouse) chloride channel inhibition, re-confirmation; shares compounds with ANO1 block; HEK293 TMEM16A/YFP-H148Q, iodide quench fluorescence; ionomycin added to raise cell calcium; inhibition, % at 10 µM; 2,300 tested, 39% active;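 active means mean duplicate percent inhibition, scaled so buffer wells are 0 and the reference blocker 100, over three buffer SD above buffer mean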
# TMEM16A Ca cntr: counter-screen for TMEM16A inhibitors: effect on calcium mobilization; shares compounds with ANO1 block; TMEM16A/YFP HEK293, Fluo4 calcium mobilization; calcium response (% of ionomycin), % at 10 µM; 2,300 tested, 2% active; AID 652231;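 active means duplicate-averaged calcium signal over 20% of the ionomycin maximum, relative to buffer baseline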;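 further: each well's signal is peak minus trough fluorescence divided by its pre-addition baseline; 0% = buffer wells and 100% = ionomycin wells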
# YFP-HEK293 quench: counter-screen for TMEM16A inhibitors: effect in parental YFP-HEK293 cells; AID 652233; YFP ratio F(max-min)/F0 at 10 µM; 2,300 tested, under 10 active; shares compounds with ANO1 block; iodide YFP quench, ionomycin;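 active means yellow fluorescent protein signal ratio exceeding the buffer control mean by over 5 SD of those controls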;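 further: ratio is mean of duplicate wells from kinetic YFP trace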
# ClC-1 rat inh: rat ClC-1 inhibition, TMEM16A specificity screen | AID 652236 | ratio percent, % at 10 µM | 2,300 tested, under 10 active | CHO ClC-1-YFP, iodide influx fluorescence quench; iodide control reads 0, buffer control 100 | shares compounds with ANO1 block;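 active means duplicate-mean ratio percent above the mean of iodide-only control wells, which defines zero, plus 5 of their SD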;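 further: higher percent means stronger block of ClC-1 iodide influx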
# nonsel antag count: nonselective antagonist in TAAR1 antagonist counter-screen; shares compounds with TAAR1 antagonist; counterscreen cell line, calcium fluorescence, antagonist mode; inhibition, % at 3 µM; AID 651780; 2,400 tested, 77% active; in the data active means inhibition above about 22%;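 further: CHO-Ga16 host cells stimulated with ATP at an EC80 level; 0% = agonist EC80 plus vehicle and 100% = vehicle without agonist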
# TAAR1 antag conf: confirmation of human TAAR1 antagonists; shares compounds with TAAR1 antagonist; 2,400 tested, 40% active; TAAR1-expressing cells, fluorescence antagonist read-out; inhibition, % at 3 µM; in the data active means inhibition above about 49%;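 further: CHO-Ga16 host cells challenged with agonist PEA near its EC80; 0% = agonist at EC80 plus vehicle and 100% = vehicle with no agonist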
# Ga16 ag counter-1: nonselective Ga16 agonist in TAAR1 antagonist counter-screen. shares compounds with TAAR1 antagonist. Ga16-expressing cells, calcium fluorescence, agonist counterscreen. activation, % at 3 µM. 2,400 tested, 18% active. AID 651953; in the data active means activation above about 12%;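 further: 0% = vehicle wells and 100% = saturating stimulus response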
# TAAR1 ag counter: activates human TAAR1 in antagonist counter-screen | shares compounds with TAAR1 antagonist | hTAAR1 cell line, fluorescence activation, agonist mode | activation, % at 3 µM | 2,400 tested, 2% active | AID 651955; in the data active means activation above about 37%;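 further: CHO cells stably expressing TAAR1 with calcium dye readout; 0% = DMSO vehicle and 100% = full agonist response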
# TAAR1 ag confirm: confirmation of human TAAR1 agonists; shares compounds with TAAR1 agonist; CHO RD-HGA16 TAAR1, Fluo-8 calcium fluorescence; scaled: DMSO 0%, maximal phenethylamine 100%; activation, % at 3 µM; 2,400 tested, 82% active;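 active means activation above a cutoff set at the run's mean compound activation plus 3 SD, cut at about 39% in these data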
# Ga16 ag counter-2: nonselective agonism, TAAR1 counter-screen; 2,400 tested, 50% active; activation, % at 3 µM; CHO-Ga16 parental, Fluo-8 calcium fluorescence; normalized to maximal ATP response, DMSO zero; shares compounds with TAAR1 agonist;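 active means activation above the run cutoff, the mean activation over all tested wells plus 3 SD, cut at about 12% in these data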;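 further: 0% = DMSO wells and 100% = maximal ATP response on the peak over basal ratio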
# TAAR1 desensitize: human TAAR1 agonist that also desensitizes the receptor | inhibition, % at 3 µM | 2,400 tested, 46% active | AID 651951 | CHO RD-HGA16 hTAAR1, Fluo-8 calcium, beta-PEA response inhibition | shares compounds with TAAR1 agonist;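 active means inhibition above the run cutoff, the mean inhibition of all test compounds plus 3 SD, cut at about 49% in these data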;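 further: beta-PEA stimulus applied at its EC80; loss of beta-PEA calcium signal after compound pretreatment read as receptor desensitization; 0% = DMSO with beta-PEA at EC80 and 100% = DMSO alone without agonist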
# Ga16 nonsel ant: nonselective Ga16 antagonist in TAAR1 agonist counter-screen; shares compounds with TAAR1 agonist; CHO-Ga16 ATP-induced calcium, Fluo-8 fluorescence; inhibition, % at 3 µM; 2,400 tested, 39% active; AID 651952;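 active means inhibition above the plate's mean compound inhibition plus 3 SD, computed per plate, cut at about 22% in these data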;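 further: 0% = EC80 ATP with DMSO and 100% = DMSO wells without ATP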
# * = called active by the depositor; i = inactive; x = no result given. Compounds with a hit are over-represented: about 3.9% of the library has one in this group of screens.
SMILES,CRFBP-R2 block,CRFR2-BP ag,ANO1 block,TMEM16A act,TAAR1 agonist,TAAR1 antagonist,TMEM16A reconf,TMEM16A Ca cntr,YFP-HEK293 quench,ClC-1 rat inh,TAAR1 ag confirm,Ga16 ag counter-2,TAAR1 desensitize,Ga16 nonsel ant,others
CCOc1ccc(NS(=O)(=O)c2ccc(NC(=S)NC(=O)CC(C)C)cc2)cc1,-54.7,18.6,100*,i,71.9*,61.0*,38.0%*,i,-0.935,-12.0,70.4*,30.7*,67.9*,38.5*,
COc1ccc(Nc2nc(N3CCCCC3)c3ccccc3n2)cc1,-15.5,-0.5,100*,i,62.7*,9.4,20.0%*,i,-1.29,-29.0,49.6*,6.3,34.6,12.1,
Cc1ccc(C)c(OCC(=O)Nc2ccccc2C(=O)NC2CC2)c1,11.5,4.7,i,i,2.2,-3.8,x,x,x,x,x,x,x,x,
COC(=O)CCNC(=O)Cc1ccc(S(=O)(=O)N2CCCCC2)s1,0.3,-0.7,x,i,1.5,-19.8,x,x,x,x,x,x,x,x,
CCC(C)CCN1C(Nc2ccccc2)=NC[C@@H]1CC(C)C (stereo partly specified),-7.7,0.1,i,i,5.0,15.7,x,x,x,x,x,x,x,x,
Clc1cccc(-c2cc3nc4c(c(N5CCOCC5)n3n2)CCCC4)c1,-20.8,-0.8,i,i,-0.2,20.9,x,x,x,x,x,x,x,x,
O=C(Cc1ccccc1[N+](=O)[O-])NCCSCc1c(F)cccc1Cl,36.4,-2.1,i,i,2.7,-4.2,x,x,x,x,x,x,x,x,
O=C1CC(O)(C(F)(F)F)Oc2c1ccc1ccccc21 (stereo unspecified),65.0*,61.6*,100*,i,76.2*,46.1,54.0%*,37.5%*,-1.09,-24.5,74.8*,69.9*,45.9,39.2*,
Cc1cc(C)nc(/N=C(\N)Nc2ccc(OCCC(C)C)cc2)n1,-35.0,74.5*,100*,i,145.5*,103.0*,29.0%*,55.5%*,-1.19,-17.0,126.8*,102.6*,105.2*,93.2*,
N#CCc1ccc(NS(=O)(=O)c2ccc(C3CCCCC3)cc2)cc1,-55.7,2.1,25*,i,51.3*,51.0*,34.5%*,i,-0.914,-10.0,50.8*,23.6*,42.3,34.1*,
O=C(Nc1nc(-c2nc3ccccc3s2)cs1)c1ccc(S(=O)(=O)N2CCOCC2)cc1,-38.4,-0.2,100*,i,33.5,69.3*,33.0%*,i,-0.908,-21.5,x,x,x,x,nonsel antag count=51.8*;TAAR1 antag conf=70.0*;Ga16 ag counter-1=22.2*;TAAR1 ag counter=25.3
Cc1cc(C(=O)OCC(=O)Nc2nc(-c3ccccc3)cs2)c(C)o1,-45.0,-0.5,i,i,-1.6,17.7,x,x,x,x,x,x,x,x,
CCN(CC(=O)NCc1ccc(F)cc1)CC(=O)NC1CCCC1,4.2,0.6,i,i,1.7,13.9,x,x,x,x,x,x,x,x,
CCC(C)(C)C(=O)Nc1ncc(S(=O)(=O)c2ccc([N+](=O)[O-])cc2)s1,-32.9,40.4,25*,i,104.2*,39.2,28.5%*,i,-1.21,-10.0,75.9*,52.1*,51.5*,41.2*,
CCOc1ccc(CN(C)C(=O)[C@H](Cc2ccccc2)NC(=O)OCc2ccccc2)cc1OC,-34.4,1.2,25*,i,12.0,62.0*,i,i,-1.06,-7.0,x,x,x,x,nonsel antag count=30.5*;TAAR1 antag conf=55.2*;Ga16 ag counter-1=8.5;TAAR1 ag counter=8.5
CCCOC(=O)c1c(-c2ccc(OC)cc2)oc2ccc(-c3ccc(OC)nc3)cc12,-1.4,-0.2,i,i,x,x,x,x,x,x,x,x,x,x,nonsel antag count=-0.4;Ga16 ag counter-1=5.4
CCN1C(=O)[C@H]2[C@@H](c3ccc(-c4ccc(OC)cc4)c(OC)c3)N3CCCC[C@@]3(C(=O)OC)[C@H]2C1=O,-12.2,0.4,i,i,1.5,8.0,x,x,x,x,x,x,x,x,
CCCn1c(N)c(C(=O)CSc2nnc3ccccn23)c(=O)n(C)c1=O,-9.6,2.6,x,i,0.7,1.8,x,x,x,x,x,x,x,x,
CCC1Sc2ccccc2N(CC(=O)NCCC2=CCCCC2)C1=O (stereo unspecified),-32.0,-1.7,i,i,1.1,9.0,i,i,-0.715,-2.5,x,x,x,x,
O=C1C(SCCO)=C(SCCO)C(=O)c2ccccc21,-22.5,1.3,100*,i,67.0*,84.4*,40.0%*,i,-0.911,-33.5,70.8*,49.0*,82.9*,74.0*,
COc1cccc(OC)c1C(=O)Nc1cc(Cl)ccc1N1CCOCC1,-60.6,-0.5,i,i,12.7,-19.2,i,i,-1.05,-9.0,x,x,x,x,
CN(c1cccc(NC(=O)Nc2cccc(Cl)c2)c1)S(C)(=O)=O,1.2,3.4,100*,i,42.6*,19.4,42.5%*,i,-1.05,-12.0,36.8,9.2,31.6,29.0*,
NC(=Nc1nc(-c2ccccn2)cc2ccccc12)c1ccccn1,0.3,0.3,x,i,0.5,-29.3,x,x,x,x,x,x,x,x,
